Measurements from paper PMC5844832 (Bioorganic & medicinal chemistry, 2017).
*: point of attachment. FITC = O=C1OC2(c3ccc(O)cc3Oc3cc(O)ccc32)c2ccc(NC(=S)*)cc21; βAla = NCCC(=O)O

Columns and labels:
HOIL-UBL = target: T1, HOIL-UBL (Homo sapiens, UniProt Q9BYM8); test: Native gel shift assay; assay type: binding; conditions: 2.5 μM FITC peptide, 50 μg/mL protein, 1 h 37 °C, hrCNE
T1 sequence (Q9BYM8 37-128): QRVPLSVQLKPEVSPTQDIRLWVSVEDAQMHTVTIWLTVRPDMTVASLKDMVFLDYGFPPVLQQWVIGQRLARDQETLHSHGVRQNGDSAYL
Summary of the method: (§1)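 Recombinant protein, expressed in Rosetta (DE3) E. coli, was mixed at 50 μg/mL with 2.5 μM FITC-peptide in 1X ubiquitylation buffer, with or without 20 μM unlabelled peptide competitor. Mixtures were incubated 1 h at 37 °C and resolved on 5% acrylamide native gels (bis-Tris, pH 7.0; Tricine/imidazole/deoxycholate cathode buffer) at […] for 4–5 h at 4 °C. Fluorescent bands were imaged, with protein-only lanes as controls.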

Petit-LUBAC = target: T2, Petit-LUBAC (Homo sapiens, UniProt Q96EP0+Q9BYM8); test: Native gel shift assay; assay type: binding; conditions: 2.5 μM FITC peptide, 50 μg/mL protein, 1 h 37 °C, hrCNE
T2 sequence (Q96EP0 474-1072): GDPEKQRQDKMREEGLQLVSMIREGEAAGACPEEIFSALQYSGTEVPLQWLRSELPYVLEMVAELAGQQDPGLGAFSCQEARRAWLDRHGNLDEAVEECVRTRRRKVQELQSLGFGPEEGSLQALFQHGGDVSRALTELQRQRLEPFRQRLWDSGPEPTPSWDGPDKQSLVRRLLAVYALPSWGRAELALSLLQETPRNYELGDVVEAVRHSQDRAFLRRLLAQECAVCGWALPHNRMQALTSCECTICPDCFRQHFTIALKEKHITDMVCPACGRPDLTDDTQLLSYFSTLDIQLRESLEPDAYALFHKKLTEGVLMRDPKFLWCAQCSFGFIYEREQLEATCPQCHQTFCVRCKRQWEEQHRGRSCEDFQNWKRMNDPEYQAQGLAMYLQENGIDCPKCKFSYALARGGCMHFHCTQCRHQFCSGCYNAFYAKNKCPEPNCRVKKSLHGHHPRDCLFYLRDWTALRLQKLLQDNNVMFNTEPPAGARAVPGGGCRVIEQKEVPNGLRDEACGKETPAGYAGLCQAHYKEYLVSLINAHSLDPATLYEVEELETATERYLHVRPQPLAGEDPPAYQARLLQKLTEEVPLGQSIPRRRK
T2 sequence (Q9BYM8 1-191): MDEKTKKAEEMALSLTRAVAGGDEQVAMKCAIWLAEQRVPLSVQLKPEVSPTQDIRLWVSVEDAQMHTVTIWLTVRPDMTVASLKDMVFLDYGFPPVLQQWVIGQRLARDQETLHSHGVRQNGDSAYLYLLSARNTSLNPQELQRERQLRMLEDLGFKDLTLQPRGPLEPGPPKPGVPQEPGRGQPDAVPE
Summary of the method: as §1

HOIP-UBA = target: T3, HOIP-UBA (Homo sapiens, UniProt Q96EP0); test: Native gel shift assay; assay type: binding; conditions: 2.5 μM FITC peptide, 50 μg/mL protein, 1 h 37 °C, hrCNE
T3 sequence (Q96EP0 480-636): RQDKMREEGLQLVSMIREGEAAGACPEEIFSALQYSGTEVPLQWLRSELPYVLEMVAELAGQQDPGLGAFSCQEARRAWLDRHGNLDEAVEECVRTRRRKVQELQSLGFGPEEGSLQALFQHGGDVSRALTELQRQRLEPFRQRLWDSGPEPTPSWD

[1] = target: T4, Petit-LUBAC (truncated sub-complex of LUBAC: HOIL-1L 1-191 and HOIP 474-1072) (human, UniProt Q9BYM8-1 1-191; Q96EP0 474-1072); test: native gel or EMSA
T4 sequence (looked up) 1: T2 sequence (Q9BYM8 1-191)
T4 sequence (looked up) 2: T2 sequence (Q96EP0 474-1072)

[2] = target: T5, HOIP residues 474-1072 (the HOIP chain of Petit-LUBAC) (human, UniProt Q96EP0 474-1072); test: native gel or EMSA
T5 sequence (looked up): T2 sequence (Q96EP0 474-1072)

GST-HOIP-UBA = target: T6, GST-HOIP-UBA (human, UniProt Q96EP0 480-636); test: SPR
T6 sequence: T3 sequence (Q96EP0 480-636)

His6-HOIL-UBL = target: T7, His6-HOIL-UBL (human, UniProt Q9BYM8-1 37-137); test: SPR
T7 sequence: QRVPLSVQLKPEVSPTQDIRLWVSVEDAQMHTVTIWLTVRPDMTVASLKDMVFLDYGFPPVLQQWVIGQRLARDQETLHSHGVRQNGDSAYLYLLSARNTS

For “1: unstapled peptide based on 22-amino acid region of HOIP-UBA (residues 606-627) ({Ac-βAla}-SRALTELQRQRLEPFRQRLWDS-NH2) [Compound 1]”, the “Gel shift of FITC-labelled peptide with HOIL-UBL” value (HOIL-UBL) was “no shift was observed”, the “Gel shift of FITC-labelled peptide with Petit-LUBAC” value (Petit-LUBAC) was “higher shifted molecular weight” and the “Gel shift of FITC-labelled peptide with HOIP-UBA” value (HOIP-UBA) was “a shift similar to the one observed with Petit-LUBAC was observed”.

{FITC-βAla}-SRALTELQRQRLEPFRQRLWDS-NH2 (peptide, UniProt Q96EP0 606-627, looked up) [FITC labeled HOIP WT (1) peptide]: binds [1].

B1: HOIL-1L residues 1-191 (the HOIL chain of Petit-LUBAC) (domain or fragment, human, UniProt Q9BYM8-1 1-191, looked up)
chain: T2 sequence (Q9BYM8 1-191)
B1: binds [2].

{Ac-βAla}-SRALTELQRQRLEGFRQRLWDS-NH2 (peptide, UniProt Q96EP0 606-627, looked up) [P2G WT (5), unstapled HOIP peptide with proline-to-glycine substitution] gave a Kd (GST-HOIP-UBA) of 81.4 µM and a Kd (His6-HOIL-UBL) of 97.3 µM.

B2: N-P2G (6), N-stapled P2G HOIP peptide (peptide)
chain: SRALTELQRQRLEGFRQRLWDS
modifications: N-terminal β-alanine; N-terminal acetyl; hydrocarbon staple between two cross-linking amino acids in the N-terminal (α8) helix
Work on B2 yielded a Kd (GST-HOIP-UBA) of 4.28 µM.
